Measurements as given in BindingDB's records for doi:10.1021/jm049090z (The Bristol-Myers Squibb Pharmaceutical Research Institute, 2005).

Biological target: T1, DNA topoisomerase 1 (Homo sapiens, UniProt P11387)
T1 sequence (P11387 whole entry): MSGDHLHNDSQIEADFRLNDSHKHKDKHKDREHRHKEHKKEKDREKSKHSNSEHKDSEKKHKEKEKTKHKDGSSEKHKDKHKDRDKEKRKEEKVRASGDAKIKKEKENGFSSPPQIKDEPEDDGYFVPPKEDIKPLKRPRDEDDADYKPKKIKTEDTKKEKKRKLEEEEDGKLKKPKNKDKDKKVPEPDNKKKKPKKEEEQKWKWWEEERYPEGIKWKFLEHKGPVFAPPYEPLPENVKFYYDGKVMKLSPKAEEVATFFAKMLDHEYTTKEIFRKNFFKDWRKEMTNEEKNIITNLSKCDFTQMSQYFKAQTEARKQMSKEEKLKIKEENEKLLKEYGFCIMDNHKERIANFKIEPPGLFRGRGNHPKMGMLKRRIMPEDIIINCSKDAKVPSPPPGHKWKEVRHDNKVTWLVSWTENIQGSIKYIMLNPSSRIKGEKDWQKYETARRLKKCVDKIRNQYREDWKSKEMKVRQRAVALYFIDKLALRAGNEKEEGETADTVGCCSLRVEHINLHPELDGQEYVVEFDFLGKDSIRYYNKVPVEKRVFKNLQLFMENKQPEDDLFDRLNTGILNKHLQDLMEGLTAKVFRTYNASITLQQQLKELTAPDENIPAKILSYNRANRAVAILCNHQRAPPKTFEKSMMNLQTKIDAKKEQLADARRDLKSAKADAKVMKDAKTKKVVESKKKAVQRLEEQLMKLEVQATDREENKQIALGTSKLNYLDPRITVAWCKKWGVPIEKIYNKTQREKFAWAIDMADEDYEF
Assay: Topoisomerase I activity for single-strand breaks in the DNA substrate
Method in brief: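 Topo I-mediated DNA cleavage assay using covalently closed, supercoiled phage PM2 DNA as substrate; read-out is induction of single-strand breaks.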

SMILES	EC50 [µM]
O=C1NC(=O)c2c1c1c3cc(F)c(F)cc3[nH]c1c1c2c2cc(F)c(F)cc2n1C1OC(CF)C(O)C(O)C1O (centres undefined) [2,3,9,10-tetrafluoro-12-(6-fluoromethyl-3,4,5-trihydroxytetrahydro-2H-2-pyranyl)-6,7,12,13-tetrahydro-5H-indolo[2,3-a]pyrrolo[3,4-c]carbazole-5,7-dione]	0.48
O=C1NC(=O)c2c1c1c3cc(F)c(F)cc3sc1c1c2c2cc(F)c(F)cc2n1C1OC(CF)C(O)C(O)C1O (centres undefined) [2,3,9,10-tetrafluoro-13-(6-fluoromethyl-3,4,5-trihydroxytetrahydro-2H-2-pyranyl)-5,6,7,13-tetrahydrobenzo[4,5]thieno[2,3-a]pyrrolo[4,3-c]carbazole-5,7-dione]	0.24
O=C1NC(=O)c2c1c1c3cc(F)c(F)cc3sc1c1c2c2cc(F)c(F)cc2n1C1OC(CO)C(F)(F)C(O)C1O (centres undefined) [13-(5,5-difluoro-3,4-dihydroxy-6-hydroxymethyltetrahydro-2H-2-pyranyl)-2,3,9,10-tetrafluoro-5,6,7,13-tetrahydrobenzo[4,5]thieno[2,3-a]pyrrolo[4,3-c]carbazole-5,7-dione]	0.08
O=C1NC(=O)c2c1c1c3cc(F)ccc3[nH]c1c1c2c2cc(F)ccc2n1C1OC(CF)[C@@H](O)C(O)C1O (some centres undefined) [Name not given]	0.704
